Reference: ChEMBL document CHEMBL1126931, “Synthesis of 20-hydroxy-, 20-amino-, and 20-nitro-14-hydroxy-21-nor-5 beta,14 beta-pregnane C-3 glycosides and related derivatives: structure-activity relationships of pregnanes that bind to the digitalis receptor” (J Med Chem, 1993)

Molecular target: Sodium/potassium-transporting ATPase
Assay: Inhibition of [3H]- ouabain binding to digitalis receptor
Type: protein-complex assay, Cavia porcellus
Procedure, shortened: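 Radioligand binding to the digitalis receptor recognition site of heart muscle, read as displacement of [3H]ouabain.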

In order of rising IC50:
1. C[C@H]1O[C@@H](O[C@H]2[C@@H](O)C[C@H](O[C@H]3[C@@H](O)C[C@H](O[C@H]4CC[C@@]5(C)[C@H](CC[C@@H]6[C@@H]5CC[C@]5(C)[C@@H](C7=CC(=O)OC7)CC[C@]65O)C4)O[C@@H]3C)O[C@@H]2C)C[C@H](O)[C@@H]1O [DIGITOXIN]  8 nM
2. CC1O[C@@H](O[C@H]2CC[C@@]3(C)[C@H](CC[C@@H]4[C@@H]3CC[C@]3(C)[C@@H](C[N+](=O)[O-])CC[C@]43O)C2)C(O)[C@@H](O)[C@H]1O (stereo partly specified)  12 nM
3. CC1O[C@@H](O[C@H]2CC[C@@]3(C)[C@H](CC[C@@H]4[C@@H]3CC[C@]3(C)[C@@H](CC[N+](=O)[O-])CC[C@]43O)C2)C(O)[C@@H](O)[C@H]1O (stereo partly specified)  45 nM
4. CC1O[C@@H](O[C@H]2CC[C@@]3(C)[C@H](CC[C@@H]4[C@@H]3CC[C@]3(C)[C@@H](C[N+](=O)[O-])CC[C@]43O)C2)C[C@@H](O)[C@@H]1O (stereo partly specified)  88 nM
5. CC1O[C@@H](O[C@H]2CC[C@@]3(C)[C@H](CC[C@@H]4[C@@H]3CC[C@]3(C)[C@@H](CN)CC[C@]43O)C2)C(O)[C@@H](O)[C@H]1O (stereo partly specified)  99 nM
6. C[C@H]1O[C@@H](O[C@H]2CC[C@@]3(C)[C@H](CC[C@@H]4[C@@H]3CC[C@]3(C)[C@@H](CN)CC[C@]43O)C2)C[C@@H](O)[C@@H]1O  270 nM
7. CC1O[C@@H](O[C@H]2CC[C@@]3(C)[C@H](CC[C@@H]4[C@@H]3CC[C@]3(C)[C@@H](CO)CC[C@]43O)C2)C(O)[C@@H](O)[C@H]1O (stereo partly specified)  360 nM
8. CC1O[C@@H](O[C@H]2CC[C@@]3(C)[C@H](CC[C@@H]4[C@@H]3CC[C@]3(C)[C@@H](CO)CC[C@]43O)C2)C[C@@H](O)[C@@H]1O (stereo partly specified)  610 nM
9. C[C@H]1O[C@H](O[C@H]2CC[C@@]3(C)[C@H](CC[C@@H]4[C@@H]3CC[C@]3(C)[C@@H](C(=O)CO)CC[C@]43O)C2)[C@H](O)[C@H](O)[C@H]1O  1070 nM
10. COC(=O)[C@H]1CC[C@]2(O)[C@@H]3CC[C@@H]4C[C@@H](O[C@H]5C[C@@H](O)[C@H](O)C(C)O5)CC[C@]4(C)[C@H]3CC[C@]12C (stereo partly specified)  15000 nM
11. CC1O[C@@H](O[C@H]2CC[C@@]3(C)[C@H](CC[C@@H]4[C@@H]3CC[C@]3(C)[C@@H](C(=O)O)CC[C@]43O)C2)C[C@@H](O)[C@@H]1O (stereo partly specified)  36000 nM
